Bioassay records deposited in PubChem BioAssay by several laboratories.
Sampled rows, rich in hits. Any-hit rate of the full collection: about 3.7%.
procasp7 counter: procaspase-7 activators, primary screen, counter-screen for procaspase-3 activator project, biochemical, absorbance, HTS, human; Caspase-7 (Homo sapiens), P55210; recombinant procaspase-7, Ac-DEVD-pNA absorbance 405 nm; D23A/D198A/D206A triple mutant, cannot self-cleave; scale: DMSO 0, 5 µM enzyme 100; activation, % at 8.5 µM; 330,000 compounds, 0.093% hits; AID 463210, 2010;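 active = percent activation above the screen-wide mean plus 3 SD, cut at about 25% in these data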
Target sequence (P55210 whole entry D23A/D198A/D206A): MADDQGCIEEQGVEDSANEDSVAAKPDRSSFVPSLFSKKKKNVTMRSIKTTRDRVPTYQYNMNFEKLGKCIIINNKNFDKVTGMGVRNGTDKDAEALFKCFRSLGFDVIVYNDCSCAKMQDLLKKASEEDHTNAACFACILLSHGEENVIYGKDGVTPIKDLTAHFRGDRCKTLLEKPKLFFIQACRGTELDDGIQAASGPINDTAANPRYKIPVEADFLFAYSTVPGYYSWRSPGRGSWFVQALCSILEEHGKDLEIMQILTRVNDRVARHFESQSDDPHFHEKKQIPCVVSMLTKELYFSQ
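Test system: Procaspase-7 triple mutant (PC-7 D3A). Also added: Ac-DEVD-pNA substrate, 400 µM as added. Schedule: 1 h enzyme–compound preincubation and 2 h substrate reaction, both 25 °C. Signal: p-Nitroaniline absorbance at 405 nm, read at 0 and 120 min. Control set: low DMSO alone, high DMSO plus 5 µM PC-7.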
MPTP inh: mitochondrial permeability transition pore inhibitors, primary screen, biochemical, isolated mouse mitochondria, absorbance. Ca2+ swelling absorbance, 30 min. inhibition, % at 10 µM. 360,000 compounds, 1.4% hits. AID 602449, 2012;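 active = inhibition of 50% or more, scaled per plate between neutral and stimulator controls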
proCasp3 act: activators of human procaspase-3 D3A mutant, primary screen, biochemical, absorbance, PC-3 D3A mutant, single concentration; recombinant procaspase-3 D3A, Ac-DEVD-pNA absorbance 405 nm; Caspase-3 (Homo sapiens), P42574; 330,000 compounds, 0.11% hits; activation, % at 8.5 µM;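 active = activation above the mean of all tested compounds plus 3 SD, cut at about 21% in these data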
Target sequence (P42574 whole entry D9A/D28A/D175A): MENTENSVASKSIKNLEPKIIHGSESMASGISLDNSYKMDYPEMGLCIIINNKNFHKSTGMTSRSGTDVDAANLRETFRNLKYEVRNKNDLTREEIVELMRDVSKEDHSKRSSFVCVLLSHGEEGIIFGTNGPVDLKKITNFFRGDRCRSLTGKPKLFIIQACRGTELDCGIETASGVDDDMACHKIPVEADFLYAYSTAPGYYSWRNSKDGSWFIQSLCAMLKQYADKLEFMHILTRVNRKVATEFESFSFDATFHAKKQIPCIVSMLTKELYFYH
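Evaluation: percent activation relative to control range; Material: Procaspase-3 D3A mutant, all three cleavage aspartates alanine; Compound: single dose, 8.5 µM nominal compound, 0.8% DMSO; Replication: one well per compound; Signal: absorbance at 405 nm, 0 and 120 min; Schedule: 1 h preincubation plus 2 h reaction at 25 °C.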
aDG glyco act: activators of alpha-DG glycosylation, primary screen, uHTS, Pro5-aDG cells, AlphaScreen. alpha-DG glycosylation AlphaScreen (IIH6); 0% Pro5, 100% B10-LARGE cell signal. activation, % at 10 µM. 360,000 compounds, 0.22% hits. AID 624168, 2012;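 active = activation of at least 8% versus controls, or a plate z-score of at least 8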;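 also: Pro5 are CHO cells carrying HIG-tagged alpha-DG that lacks glycosylation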
GRIN3A LBD mod: binders of NR3A ligand-binding domain, primary screen, biophysical, differential scanning fluorimetry, uHTS; Tm shift relative to glycine control, % at 25 µM; AID 1259313, 2017; NR3A LBD differential scanning fluorimetry, Tm shift; 0% = protein alone, 100% = glycine-bound protein; 340,000 compounds, 2.5% hits;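 active = melting temperature shift of at least 10% of the positive control shift, at one fixed dose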
Rh123 counter: fluorescence retest of MPTP screen hits in isolated mitochondria, single concentration | 5,000 compounds, 78% hits | membrane potential, Rhodamine 123 fluorescence | shares compounds with MPTP inh | inhibition, % at 10 µM | AID 624504, 2012; in the data active = inhibition above about 22%
MPTP swell DR: mitochondrial permeability transition pore inhibitors, dose response, biochemical, absorbance, uHTS hits | IC50, µM | shares compounds with MPTP inh | isolated mitochondria swelling | 780 compounds, 58% hits; in the data active = IC50 below about 20 µM
MPTP counter DR: fluorescent counter-screen in isolated mitochondria, dose response, counter-screen for MPTP inhibitor project, biochemical, fluorescence, uHTS hits | shares compounds with MPTP inh | isolated mitochondria counterscreen, fluorescence read-out | IC50, µM | 780 compounds, 49% hits | AID 651564, 2012; in the data active = IC50 below about 80 µM
Large screens that a line does not name were inactive (follow-up assays come after a bar, where shown); ! = not confirmed by another sample.

O=C(NCc1ccc(Cl)cc1Cl)Nc1ccccc1	MPTP inh 80 | Rh123 counter 94
CCOC(=O)c1ccc(S(=O)(=O)Nc2ccc3cn[nH]c3c2)cc1	MPTP inh 54.9 | Rh123 counter 38.5
O=C(N/N=C/c1ccc(Cl)c([N+](=O)[O-])c1)c1cc(-c2ccc3c4c(cccc24)CC3)n[nH]1	none
CCC(CC)NC(=O)Nc1ccc(F)c(Cl)c1	MPTP inh 71 | Rh123 counter 84
O=C(O)c1cccc(Br)c1	none (no result: procasp7 counter, proCasp3 act)
CC1CCC(C(C)C)C(OC(=O)Cn2c(-c3ccc(Cl)cc3)[n+](C)c3ccccc32)C1 (configuration not stated)	MPTP inh 54 | Rh123 counter 79
FC(F)(F)c1cccc(NC(=S)NNC(=S)Nc2cccc(C(F)(F)F)c2)c1	none (no result: MPTP inh, aDG glyco act, GRIN3A LBD mod)
Cc1nnsc1C(=O)N/N=C/c1ccc2ccccc2c1O	MPTP inh 56 | Rh123 counter 56
Cn1c(=O)c2c([nH]c(OCc3ccc(Cl)cc3Cl)[n+]2Cc2ccc(F)cc2)n(C)c1=O	MPTP inh 50 | Rh123 counter inactive | MPTP swell DR inactive | MPTP counter DR inactive
CCCCCCCCCn1c2c(c(=N)c3c1CCC3)CCC2	MPTP inh 84 | Rh123 counter 92
O=C(Nc1ccccc1O)C(c1ccccc1)c1ccccc1	MPTP inh 83 | Rh123 counter 83
O=C(Nc1ccccc1NC(=O)c1c(F)c(F)c(F)c(F)c1F)c1c(F)c(F)c(F)c(F)c1F	MPTP inh 93.1 | Rh123 counter 94.8
Cc1ccc(/C=C2\CCOC2=O)cc1	none (no result: GRIN3A LBD mod)
Cn1c(=NC(=O)CS(=O)(=O)c2ccccc2)sc2ccccc21	none
CC(C)NC(=O)CN1CCN(C(c2ccnc3ccccc23)c2nnnn2-c2ccc3c(c2)OCCO3)CC1 (configuration not stated)	none (no result: procasp7 counter, proCasp3 act, GRIN3A LBD mod)
CC(=O)Nc1cccc(Oc2ccc([N+](=O)[O-])cc2Cl)c1	none
Cc1ccc(NC(=O)c2ccco2)c([N+](=O)[O-])c1	none
c1coc(CN(Cc2ccco2)c2ncnc3c2oc2ccccc23)c1	MPTP inh 83 | Rh123 counter 67
COc1cccc(O)c1CN1CCC(C(=O)Nc2ccc(Oc3cccnc3)cc2)CC1	none
O=C(NCc1csc2ccc(Cl)cc12)Nc1ccccc1	MPTP inh 85, GRIN3A LBD mod 23 | Rh123 counter 75
Cc1cc(N2CCN(C(c3ccnc4ccccc34)c3nnnn3-c3c(C)cccc3C)CC2)c2ccccc2n1 (configuration not stated)	none (no result: procasp7 counter, proCasp3 act, GRIN3A LBD mod)
O=C1c2cc(Cl)ccc2OC2(CCNCC2)C12CC(c1ccccc1)=NO2 (configuration not stated)	MPTP inh 71 | Rh123 counter inactive | MPTP swell DR 8.9 | MPTP counter DR inactive
CC1NC(=O)c2ccccc2-n2c1nc1ccc(F)cc1c2=O (configuration not stated)	none (no result: procasp7 counter, proCasp3 act, GRIN3A LBD mod)
Cc1ccc(NC(=O)C2CC(=O)N(c3ccccc3Cl)C2)cc1S(=O)(=O)N1CCOCC1 (configuration not stated)	none (no result: procasp7 counter, proCasp3 act)
Cc1ccc2nc(Cl)c(/C=N/NC(=O)c3ccccc3O)cc2c1	MPTP inh 65, GRIN3A LBD mod 20 | Rh123 counter 76
O=C(Nc1ccc([N+](=O)[O-])cc1)Nc1ccc(N2CCOCC2)c2nonc12	MPTP inh 96, GRIN3A LBD mod 18 | Rh123 counter 58
N/C(=N\S(=O)(=O)c1cc(C(F)(F)F)cc(C(F)(F)F)c1)c1ccc(Cl)cc1	MPTP inh 83, GRIN3A LBD mod 19 | Rh123 counter 88
Cc1cccc(C2CC(c3ccccc3)=NN2c2ccc(S(N)(=O)=O)cc2)c1 (configuration not stated)	none (no result: procasp7 counter, proCasp3 act, GRIN3A LBD mod)
CC(C)Sc1cc(N2CCOCC2)nc(-c2ccc(Cl)cc2)n1	none
O=C(NC1CC2CCC(C1)N2Cc1ccccc1)c1ccccc1Cl (configuration not stated)	none
Cc1ccc(S(=O)(=O)N2CCN(C(=O)C3=COCCO3)CC2)cc1C	none
S=C(NCc1ccncc1)Nc1cc(Cl)cc(Cl)c1	MPTP inh 68 | Rh123 counter 99
COc1ccc2oc(C(=O)OCC(=O)Nc3cc(S(=O)(=O)N4CCOCC4)ccc3C)c(C)c2c1	none (no result: GRIN3A LBD mod)
CCOc1ccc(CN(C)CC(O)COC(c2ccc(OC)cc2)c2ccc(OC)cc2)cc1 (configuration not stated)	MPTP inh 67 | Rh123 counter inactive | MPTP swell DR 15 | MPTP counter DR 48
COc1ccc(CN(C)C(=O)c2cnc(OC)cc2C(F)(F)F)c(OC)c1	none
Cc1nc(CN(C)C(=O)c2cc(COc3ccc4ncccc4c3)on2)cs1	MPTP inh 99 | Rh123 counter 69
CCCCCc1ccc(S(=O)(=O)NCCc2ccncc2)cc1	MPTP inh 63 | Rh123 counter 83
CCN(CC)CCCNc1ccc(-c2nnc(-c3ccc(OCC(C)C)cc3)o2)cn1	MPTP inh 91 | Rh123 counter inactive
CCCCC(=O)Nc1ncc([N+](=O)[O-])s1	none
COc1ccc(Nc2ccnc(Nc3ccc(OC)cc3)n2)cc1	MPTP inh 78 | Rh123 counter inactive | MPTP swell DR 11 | MPTP counter DR 35
Cc1cc(C)c2sc(N(CCCN(C)C)C(=O)c3ccc(S(=O)(=O)N(C)C4CCCCC4)cc3)nc2c1	MPTP inh 77 | Rh123 counter inactive
CCOc1ccc(Nc2ccc(C(=O)O)cc2[N+](=O)[O-])cc1	none
CSc1ccc2c(c1)C(N1CCN(C)CC1)Cc1ccccc1S2 (configuration not stated)	MPTP inh 104! | Rh123 counter inactive
CCC[C@@H](CNC)NC[C@H](Cc1ccccc1)NCCCCc1ccccc1	none
